Measurements reported in ChEMBL document CHEMBL1949561, “Synthesis and triplex-forming ability of oligonucleotides bearing 1-substituted 1H-1,2,3-triazole nucleobases” (Bioorg Med Chem, 2011).

Experiments:
Assay type in all cases: nucleic-acid assay
Nucleic Acid [1] = experiment: Binding affinity to5'-GCTAAAAAGACAGAGAGATCG-3'/5'- CGATCTCTCTGTCTTTTTAGC-3' double stranded DNA assessed as melting temperature at 1.5 uM in sodium phosphate buffer at pH 7 by UV spectrophotometric analysis
In short: (§1)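 UV melting of triplexes between each modified TFO and the 21-bp duplex target, in 7 mM sodium phosphate buffer (pH 7.0), 140 mM KCl and 10 mM MgCl₂. Each oligonucleotide at 1.5 µM final. Absorbance followed at 260 nm from 5 °C to 85 °C, scanned at 0.5 °C/min, to give Tm.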

Nucleic Acid [2] = experiment: Binding affinity to 5'-GCTAAAAAGATAGAGAGATCG-3'/5'- CGATCTCTCTATCTTTTTAGC-3' double stranded DNA assessed as melting temperature at 1.5 uM in sodium phosphate buffer at pH 7 by UV spectrophotometric analysis; in short: as §1
Nucleic Acid [3] = experiment: Binding affinity to 5'-GCTAAAAAGAGAGAGAGATCG-3'/5'- CGATCTCTCTCTCTTTTTAGC-3' double stranded DNA assessed as melting temperature at 1.5 uM in sodium phosphate buffer at pH 7 by UV spectrophotometric analysis; in short: as §1
Nucleic Acid [4] = experiment: Binding affinity to 5'-GCTAAAAAGAAAGAGAGATCG-3'/5'- CGATCTCTCTTTCTTTTTAGC-3' double stranded DNA assessed as melting temperature at 1.5 uM in sodium phosphate buffer at pH 7 by UV spectrophotometric analysis; in short: as §1
Nucleic Acid [5] = experiment: Binding affinity to 5'-GCTAAAAAGACAGAGAGATCG-3'/5'- CGATCTCTCTGTCTTTTTAGC-3' double stranded DNA assessed as melting temperature at 1.9 uM in sodium cacodylate buffer at pH 6.8 by UV spectrophotometric analysis
In short: (§2)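 Each oligonucleotide at 1.9 µM final. Absorbance at 260 nm recorded from 5 °C to 85 °C at 0.5 °C/min; Tm taken from the melting profile.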

Nucleic Acid [6] = experiment: Binding affinity to 5'-GCTAAAAAGATAGAGAGATCG-3'/5'- CGATCTCTCTATCTTTTTAGC-3' double stranded DNA assessed as melting temperature at 1.9 uM in sodium cacodylate buffer at pH 6.8 by UV spectrophotometric analysis; in short: as §2
Nucleic Acid [7] = experiment: Binding affinity to 5'-GCTAAAAAGAGAGAGAGATCG-3'/5'- CGATCTCTCTCTCTTTTTAGC-3' double stranded DNA assessed as melting temperature at 1.9 uM in sodium cacodylate buffer at pH 6.8 by UV spectrophotometric analysis; in short: as §2
Nucleic Acid [8] = experiment: Binding affinity to 5'-GCTAAAAAGAAAGAGAGATCG-3'/5'- CGATCTCTCTTTCTTTTTAGC-3' double stranded DNA assessed as melting temperature at 1.9 uM in sodium cacodylate buffer at pH 6.8 by UV spectrophotometric analysis; in short: as §2
Nucleic Acid [9] = experiment: Binding affinity to 5'-GCTAAAAAGACAGAGAGATCG-3'/5'- CGATCTCTCTGTCTTTTTAGC-3' double stranded DNA assessed as change in melting temperature at 1.5 uM in sodium phosphate buffer at pH 7 by UV spectrophotometric analysis

Structure (SMILES) | Tm (Nucleic Acid [1]) | Tm (Nucleic Acid [2]) | Tm (Nucleic Acid [3]) | Tm (Nucleic Acid [4]) | Tm (Nucleic Acid [5]) | Tm (Nucleic Acid [6]) | Tm (Nucleic Acid [7]) | Tm (Nucleic Acid [8]) | ΔTm (Nucleic Acid [9])
Cc1cn([C@H]2C[C@H](OP(=O)(O)OC[C@H]3O[C@@H](n4cc(C)c(=O)[nH]c4=O)C[C@@H]3OP(=O)(O)OC[C@H]3O[C@@H](n4cc(C)c(N)nc4=O)C[C@@H]3OP(=O)(O)OC[C@H]3O[C@@H](n4cc(C)c(=O)[nH]c4=O)C[C@@H]3OP(=O)(O)OC[C@H]3O[C@@H](n4cc(C)c(N)nc4=O)C[C@@H]3OP(=O)(O)OC[C@H]3O[C@@H](n4cc(C)c(=O)[nH]c4=O)C[C@@H]3OP(=O)(O)OC[C@H]3O[C@@H](c4cn(-c5ccccc5)nn4)C[C@@H]3OP(=O)(O)OC[C@H]3O[C@@H](n4cc(C)c(=O)[nH]c4=O)C[C@@H]3OP(=O)(O)OC[C@H]3O[C@@H](n4cc(C)c(N)nc4=O)C[C@@H]3OP(=O)(O)OC[C@H]3O[C@@H](n4cc(C)c(=O)[nH]c4=O)C[C@@H]3OP(=O)(O)OC[C@H]3O[C@@H](n4cc(C)c(=O)[nH]c4=O)C[C@@H]3OP(=O)(O)OC[C@H]3O[C@@H](n4cc(C)c(=O)[nH]c4=O)C[C@@H]3OP(=O)(O)OC[C@H]3O[C@@H](n4cc(C)c(=O)[nH]c4=O)C[C@@H]3OP(=O)(O)OC[C@H]3O[C@@H](n4cc(C)c(=O)[nH]c4=O)C[C@@H]3O)[C@@H](COP(=O)(O)O[C@H]3C[C@H](n4cc(C)c(=O)[nH]c4=O)O[C@@H]3CO)O2)c(=O)nc1N | 25 °C | 17 °C | < 10 °C | < 10 °C | 29 °C | 23 °C | 17 °C | 19 °C | 8 °C
Cc1cn([C@H]2C[C@H](OP(=O)(O)OC[C@H]3O[C@@H](n4cc(C)c(=O)[nH]c4=O)C[C@@H]3OP(=O)(O)OC[C@H]3O[C@@H](n4cc(C)c(N)nc4=O)C[C@@H]3OP(=O)(O)OC[C@H]3O[C@@H](n4cc(C)c(=O)[nH]c4=O)C[C@@H]3OP(=O)(O)OC[C@H]3O[C@@H](n4cc(C)c(N)nc4=O)C[C@@H]3OP(=O)(O)OC[C@H]3O[C@@H](n4cc(C)c(=O)[nH]c4=O)C[C@@H]3OP(=O)(O)OC[C@H]3O[C@@H](c4cn(-c5ccc(NC(N)=O)cc5)nn4)C[C@@H]3OP(=O)(O)OC[C@H]3O[C@@H](n4cc(C)c(=O)[nH]c4=O)C[C@@H]3OP(=O)(O)OC[C@H]3O[C@@H](n4cc(C)c(N)nc4=O)C[C@@H]3OP(=O)(O)OC[C@H]3O[C@@H](n4cc(C)c(=O)[nH]c4=O)C[C@@H]3OP(=O)(O)OC[C@H]3O[C@@H](n4cc(C)c(=O)[nH]c4=O)C[C@@H]3OP(=O)(O)OC[C@H]3O[C@@H](n4cc(C)c(=O)[nH]c4=O)C[C@@H]3OP(=O)(O)OC[C@H]3O[C@@H](n4cc(C)c(=O)[nH]c4=O)C[C@@H]3OP(=O)(O)OC[C@H]3O[C@@H](n4cc(C)c(=O)[nH]c4=O)C[C@@H]3O)[C@@H](COP(=O)(O)O[C@H]3C[C@H](n4cc(C)c(=O)[nH]c4=O)O[C@@H]3CO)O2)c(=O)nc1N | 24 °C | 13 °C | 13 °C | 12 °C | 29 °C | 18 °C | 17 °C | 18 °C | 11 °C
Cc1cn([C@H]2C[C@H](OP(=O)(O)OC[C@H]3O[C@@H](n4cc(C)c(=O)[nH]c4=O)C[C@@H]3OP(=O)(O)OC[C@H]3O[C@@H](n4cc(C)c(N)nc4=O)C[C@@H]3OP(=O)(O)OC[C@H]3O[C@@H](n4cc(C)c(=O)[nH]c4=O)C[C@@H]3OP(=O)(O)OC[C@H]3O[C@@H](n4cc(C)c(N)nc4=O)C[C@@H]3OP(=O)(O)OC[C@H]3O[C@@H](n4cc(C)c(=O)[nH]c4=O)C[C@@H]3OP(=O)(O)OC[C@H]3O[C@@H](c4cn(-c5ccc(C(=O)O)cc5)nn4)C[C@@H]3OP(=O)(O)OC[C@H]3O[C@@H](n4cc(C)c(=O)[nH]c4=O)C[C@@H]3OP(=O)(O)OC[C@H]3O[C@@H](n4cc(C)c(N)nc4=O)C[C@@H]3OP(=O)(O)OC[C@H]3O[C@@H](n4cc(C)c(=O)[nH]c4=O)C[C@@H]3OP(=O)(O)OC[C@H]3O[C@@H](n4cc(C)c(=O)[nH]c4=O)C[C@@H]3OP(=O)(O)OC[C@H]3O[C@@H](n4cc(C)c(=O)[nH]c4=O)C[C@@H]3OP(=O)(O)OC[C@H]3O[C@@H](n4cc(C)c(=O)[nH]c4=O)C[C@@H]3OP(=O)(O)OC[C@H]3O[C@@H](n4cc(C)c(=O)[nH]c4=O)C[C@@H]3O)[C@@H](COP(=O)(O)O[C@H]3C[C@H](n4cc(C)c(=O)[nH]c4=O)O[C@@H]3CO)O2)c(=O)nc1N | 21 °C | < 10 °C | < 10 °C | < 10 °C |  |  |  |  | 11 °C

Now from value to compound:

Tm (Nucleic Acid [1]) | Tm (Nucleic Acid [2]) | Tm (Nucleic Acid [3]) | Tm (Nucleic Acid [4]) | Tm (Nucleic Acid [5]) | Tm (Nucleic Acid [6]) | Tm (Nucleic Acid [7]) | Tm (Nucleic Acid [8]) | ΔTm (Nucleic Acid [9]) | Structure (SMILES)
25 °C | 17 °C | 20 °C | 44 °C | 28 °C | 21 °C | 22 °C | 45 °C |  | Cc1cn([C@H]2C[C@H](OP(=O)(O)OC[C@H]3O[C@@H](n4cc(C)c(=O)[nH]c4=O)C[C@@H]3OP(=O)(O)OC[C@H]3O[C@@H](n4cc(C)c(N)nc4=O)C[C@@H]3OP(=O)(O)OC[C@H]3O[C@@H](n4cc(C)c(=O)[nH]c4=O)C[C@@H]3OP(=O)(O)OC[C@H]3O[C@@H](n4cc(C)c(N)nc4=O)C[C@@H]3OP(=O)(O)OC[C@H]3O[C@@H](n4cc(C)c(=O)[nH]c4=O)C[C@@H]3OP(=O)(O)OC[C@H]3O[C@@H](n4cc(C)c(=O)[nH]c4=O)C[C@@H]3OP(=O)(O)OC[C@H]3O[C@@H](n4cc(C)c(=O)[nH]c4=O)C[C@@H]3OP(=O)(O)OC[C@H]3O[C@@H](n4cc(C)c(N)nc4=O)C[C@@H]3OP(=O)(O)OC[C@H]3O[C@@H](n4cc(C)c(=O)[nH]c4=O)C[C@@H]3OP(=O)(O)OC[C@H]3O[C@@H](n4cc(C)c(=O)[nH]c4=O)C[C@@H]3OP(=O)(O)OC[C@H]3O[C@@H](n4cc(C)c(=O)[nH]c4=O)C[C@@H]3OP(=O)(O)OC[C@H]3O[C@@H](n4cc(C)c(=O)[nH]c4=O)C[C@@H]3OP(=O)(O)OC[C@H]3O[C@@H](n4cc(C)c(=O)[nH]c4=O)C[C@@H]3O)[C@@H](COP(=O)(O)O[C@H]3C[C@H](n4cc(C)c(=O)[nH]c4=O)O[C@@H]3CO)O2)c(=O)nc1N
20 °C | 14 °C | 12 °C | < 10 °C |  |  |  |  |  | CCOC(=O)Cn1cc([C@H]2C[C@H](OP(=O)(O)OC[C@H]3O[C@@H](n4cc(C)c(=O)[nH]c4=O)C[C@@H]3OP(=O)(O)OC[C@H]3O[C@@H](n4cc(C)c(N)nc4=O)C[C@@H]3OP(=O)(O)OC[C@H]3O[C@@H](n4cc(C)c(=O)[nH]c4=O)C[C@@H]3OP(=O)(O)OC[C@H]3O[C@@H](n4cc(C)c(=O)[nH]c4=O)C[C@@H]3OP(=O)(O)OC[C@H]3O[C@@H](n4cc(C)c(=O)[nH]c4=O)C[C@@H]3OP(=O)(O)OC[C@H]3O[C@@H](n4cc(C)c(=O)[nH]c4=O)C[C@@H]3OP(=O)(O)OC[C@H]3O[C@@H](n4cc(C)c(=O)[nH]c4=O)C[C@@H]3O)[C@@H](COP(=O)(O)O[C@H]3C[C@H](n4cc(C)c(=O)[nH]c4=O)O[C@@H]3COP(=O)(O)O[C@H]3C[C@H](n4cc(C)c(N)nc4=O)O[C@@H]3COP(=O)(O)O[C@H]3C[C@H](n4cc(C)c(=O)[nH]c4=O)O[C@@H]3COP(=O)(O)O[C@H]3C[C@H](n4cc(C)c(N)nc4=O)O[C@@H]3COP(=O)(O)O[C@H]3C[C@H](n4cc(C)c(=O)[nH]c4=O)O[C@@H]3COP(=O)(O)O[C@H]3C[C@H](n4cc(C)c(N)nc4=O)O[C@@H]3COP(=O)(O)O[C@H]3C[C@H](n4cc(C)c(=O)[nH]c4=O)O[C@@H]3CO)O2)nn1
